From ChEMBL document CHEMBL4041534, “Treatment of Sepsis Pathogenesis with High Mobility Group Box Protein 1-Regulating Anti-inflammatory Agents” (J Med Chem, 2017)
Where a chain is given by its changes, count along the chain named. ≈ marks a conversion by molar mass, not a printed value. Calls of active or inactive are those of the source. The calls are words filed in the database; no cut-off is given here.

Tests used:
[1] = biological target: T1, High mobility group protein B1 (Mus musculus) (UniProt P63158); assay: Inhibition of HMGB1 translocation from nucleus to cytosol in LPS-stimulated mouse RAW264.7 cells assessed as inhibition of NO release at 10 uM measured after 24 hrs by Griess assay relative to control
T1 sequence (whole entry): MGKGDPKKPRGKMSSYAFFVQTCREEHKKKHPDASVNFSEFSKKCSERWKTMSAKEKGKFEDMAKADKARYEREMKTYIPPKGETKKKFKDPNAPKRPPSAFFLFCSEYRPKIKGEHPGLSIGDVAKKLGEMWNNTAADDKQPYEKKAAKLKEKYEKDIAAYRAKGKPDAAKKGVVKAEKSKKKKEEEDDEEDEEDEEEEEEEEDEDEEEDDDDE
In short: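 Raw264.7 cells, seeded 1 day earlier, were moved to serum-free DMEM and exposed to 100 ng/mL LPS with 10 μM compound for 24 h. Supernatant NO was measured with Griess reagent (sulfanilamide/N-(1-naphthyl)ethylenediamine/phosphoric acid) at room temperature, absorbance 548 nm. Inhibition was set against LPS+DMSO wells, blank-corrected, with four control wells. At least three independent experiments.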

[2] = biological target: T2, High mobility group protein B1 (Homo sapiens) (UniProt P09429); assay: Inhibition of ICM-BP binding to recombinant human HMGB1 assessed as reduction in Cy5-azide incorporation at 1 to 20 uM pretreated for 60 mins followed by ICM-BP addition for 20 mins and subsequent UV light irradiation for 5 mins by fluorescence assay
T2 sequence (whole entry): T1 sequence (whole entry) with D189E, E202D
In short: (§1)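 Purified HMGB1 (1 μg in water) was pretreated with competitor for 60 min, with DMSO held at 0.8% final. ICM-BP (5 μM) was then added for 20 min, followed by 365 nm UV for 5 min on ice. Cy5-azide was attached by click reaction, then samples were run on 12.5% SDS-PAGE and in-gel fluorescence scanned. Competitor was dosed in a graded series.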

[3] = Cytotoxicity against mouse RAW264.7 cells assessed as cell viability at 10 uM in presence of LPS measured after 24 hrs by WST assay relative to control; assay type: cell-based; conditions: read-out: Activity
In short: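 Raw264.7 cells, seeded 1 day earlier, were washed into serum-free DMEM and given 100 ng/mL LPS plus compound (10 μM) for 24 h. After the supernatant was removed, wells were refilled with 10% FBS DMEM and WST reagent was added for 20 min at 37 °C. Absorbance was read at 450 nm, and viability is relative to vehicle. At least three independent experiments.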

[4] = species: Mus musculus; assay: Inhibition of NF-kappaB p65 nuclear translocation in LPS-stimulated mouse RAW264.7 cells at 20 uM pretreated followed by LPS-induction by Hoechst 33342/TRITC staining based immunofluorescence microscopic method
In short: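 NF-κB p65 immunofluorescence in Raw264.7 cells pretreated with 20 μM compound, then stimulated with 500 ng/mL LPS. Fixation was 4% paraformaldehyde, methanol permeabilization at −20 °C, and BSA blocking. Cells were stained with anti-p65 plus TRITC secondary and Hoechst 33342 nuclear stain, then imaged by deconvolution microscopy. At least three independent experiments.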

[5] = Equilibrium aqueous solubility of the compound by microsol method; assay type: physicochemical
In short: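 Equilibrium aqueous solubility by the μsol method. Mean ± SD, n = 3.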

[6] = species: Mus musculus; assay: Inhibition of ERK phosphorylation in LPS-stimulated mouse RAW264.7 cells at 20 uM pretreated followed by LPS-induction by Western blot analysis
In short: (§2)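 Raw264.7 cells were pretreated with 20 μM compound, then stimulated with 100 ng/mL LPS, with DMSO as control. Lysates in RIPA buffer with protease and phosphatase inhibitors were normalized by BCA and run on SDS-PAGE/Western blot for phospho-p38, JNK and ERK, with GAPDH as loading control. Detection by ECL, and band intensities were quantified. At least three independent experiments.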

[7] = Stability in human liver microsomes assessed as compound remaining preincubated for 5 mins followed by NADPH addition measured after 30 mins LC/MS/MS method; assay type: ADME, microsome; conditions: read-out: Stability
In short: (§3)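 Compounds were incubated with human or mouse liver microsomes in 100 mM potassium phosphate, pH 7.4, at 37 °C for 5 min. NADPH regenerating solution was added, and the reaction was stopped at 30 min with ice-cold acetonitrile containing imipramine internal standard. Percent remaining was measured by LC/MS/MS. Mean ± SD, n = 3.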

[8] = Half life in ICR mouse at 10 mg/kg, ip by LC/MS/MS method; assay type: ADME, organism-based; conditions: in vivo
[9] = system: Mus musculus; assay: Anti-inflammatory activity in C57BL/6(B6) mouse model of CLP-induced sepsis assessed as survival rate at 10 mg/kg, ip administered daily for 21 days starting from 1 hr prior to CLP-induction (reference value: 10 %); assay type: functional
[10] = biological target: T2, High mobility group protein B1 (Homo sapiens); assay: Inhibition of ICM-BP binding to recombinant human HMGB1 assessed as reduction in Cy5-azide incorporation pretreated for 60 mins followed by ICM-BP addition for 20 mins and subsequent UV light irradiation for 5 mins by fluorescence assay; in short: as §1
[11] = species: Mus musculus; assay: Inhibition of JNK phosphorylation at Thr183/Tyr185 resdiues in LPS-stimulated mouse RAW264.7 cells at 20 uM pretreated followed by LPS-induction by Western blot analysis; in short: as §2
[12] = system: Mus musculus; assay: Anti-inflammatory activity in C57BL/6(B6) mouse model of CLP-induced sepsis assessed as decrease in serum IL-6 level at 10 mg/kg, ip administered daily for 21 days starting from 1 hr prior to CLP-induction by ELISA; assay type: functional, organism-based
In short: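 Serum IL-6 measured by sandwich ELISA. Blood was taken from CLP-induced C57BL/6 mice 24 h after surgery. Plates coated with anti-IL-6 mAb overnight at 4 °C and blocked with 1% BSA/PBS; serum incubated overnight at 4 °C. Detection used biotinylated anti-IL-6 and streptavidin-HRP, TMB development and absorbance at 450 nm. Run in triplicate, three independent repeats.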

[13] = Stability in mouse liver microsomes assessed as compound remaining preincubated for 5 mins followed by NADPH addition measured after 30 mins LC/MS/MS method; assay type: ADME, microsome; conditions: read-out: Stability; in short: as §3
[14] = biological target: T1, High mobility group protein B1 (Mus musculus); assay: Inhibition of HMGB1 nuclear translocation in LPS-stimulated mouse RAW264.7 cells at 20 uM pretreated for 1 hr followed by LPS-induction measured after 2 hrs by Hoechst 33342/TRITC staining based immunofluorescence microscopic method
In short: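 Raw264.7 cells on chambered coverglass were pretreated with 20 μM compound for 1 h, then given 500 ng/mL LPS for 2 h. Cells were fixed in 4% paraformaldehyde, permeabilized with methanol at −20 °C, blocked with 2% BSA, and stained with anti-HMGB1 plus TRITC secondary and Hoechst 33342. Imaged by deconvolution fluorescence microscopy. At least three independent experiments.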

[15] = biological target: MAP kinase p38 (Mus musculus) (UniProt P47811+O08911+Q9WUI1+Q9Z1B7); assay: Inhibition of MAPK p38 phosphorylation at Thr180/Tyr182 resdiues in LPS-stimulated mouse RAW264.7 cells at 20 uM pretreated followed by LPS-induction by Western blot analysis; in short: as §2
[16] = biological target: T1, High mobility group protein B1 (Mus musculus); assay: Inhibition of HMGB1 nuclear translocation in LPS-stimulated mouse RAW264.7 cells assessed as inhibition of IL-6 production at 10 uM pretreated for 1 hr followed by LPS-induction by Western blot analysis
In short: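 Raw264.7 cells were pretreated with 10 μM compound for 1 h, then given 100 ng/mL LPS. IL-6 released into the culture medium was detected by Western blot with ECL chemiluminescence, DMSO as control. At least three independent experiments.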

[17] = biological target: T1, High mobility group protein B1 (Mus musculus); assay: Inhibition of HMGB1 translocation from nucleus to cytosol in LPS-stimulated mouse RAW264.7 cells assessed as inhibition of TNF-alpha production at 10 uM measured after 4 hrs by ELISA relative to control
In short: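 Raw264.7 cells in serum-free DMEM were treated with 100 ng/mL LPS and 10 μM compound (final). After 4 h, medium was diluted in 1% BSA/PBS and secreted TNF-α was quantified by ELISA against a standard curve of TNF-α protein. Inhibition is relative to control. At least three independent experiments.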

Row | SMILES | inhibition [1] [%] | inhibition [2] | viability at 24 h, 10 µM [3] [%] | inhibition [4] | solubility thermodynamic [5] [µg/mL] | inhibition [6] | remaining at 0.5 h [7] [%] | half-life [8] [h] | survival at 10 mg/kg [9] [%] | inhibition [10] | inhibition [11] | Activity [12] | remaining at 0.5 h [13] [%] | inhibition [14] | inhibition [15] | inhibition [16] | inhibition [17] [%]
1 | Cn1c(=O)n2n(c1=O)C1C(=CC2)C(C)(C)Oc2cc(O)ccc21 (centres undefined) | 45 | inactive | 114 |  |  |  |  |  |  |  |  |  |  |  |  |  | 
2 | COc1cc(OC)cc(-n2c(=O)n3n(c2=O)C2C(=CC3)C(C)(C)Oc3cc(O)ccc32)c1 (centres undefined) | 94 |  | 121 | Active | 65.1 (≈ 149 µM) | Active | 41.2 | 5 | 56 | Dose-dependent effect | Active | Active | 20.2 | Active | Active | Active | 60
